In the library only some 4.3% were active in any assay of this set; here they are far more common.
FLuc inh counter – firefly luciferase enzyme inhibitors, primary screen, artefact control for luciferase-based inhibitor screens, biochemical, luminescence, ATPLite | 10 min | inhibition, % at 10 µM | 1.5% of 200,000 active;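 active = inhibition above about 50% when tested at 10 µM, limit read from the data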
NF-kB neuron act – activators of NF-kB expression in neurons, primary screen, cell-based, HTS. human neuronal cells, NF-kB reporter expression; active compounds read high. fold change at 12.5 µM. 1.6% of 190,000 active; in the data active = fold change above about 3.3
APP 5'UTR act – activators of APP 5'UTR luciferase reporter, primary screen, SH-SY5Y cells; SH-SY5Y APP 5'UTR luciferase reporter, luminescence; zero percent = DMSO vehicle wells; activation, % at 2 µM; 1% of 190,000 active; AID 1276, 2008;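 active = activation above a set limit, based on mean plus 3 SD of controls, cut at about 140% in these data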
STAT1 act – STAT1 signaling activators, primary screen, cell-based, HTS, luciferase reporter | NIH 3T3 STAT1-luciferase reporter, IFN-gamma, luminescence; 100% = IFN-gamma alone, no compound | activation (% of control), % at 5.5 µM | 2.6% of 200,000 active | AID 932, 2007;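 active = activation above the screen-wide mean activation plus 3 SD, cut at about 130% in these data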
FLuc stim CS – FLuc activators, initial screening, artefact control for FLuc-dependent activation tests, biochemical, ATPlite luminescence; Luciferin 4-monooxygenase (Photinus pyralis), P08659; ATPlite luciferase biochemical, 10 min; 0 = ATP-free wells, 1 = DMSO control; activation factor at 10 µM; 200,000 tested, under 10 active; AID 1027, 2008;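 active = luciferase activation factor, scaled between plate controls, of at least 2 with compound at 10 µM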
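Material: Luciferase/luciferin reagent mix; Doses: test compounds dosed from 2 mM stocks in 100% DMSO; Schedule: 10 min incubation after luciferase reagent addition, room temperature; Measured by: luminescence from luciferase reaction; Read-out: luminescence gain marking luciferase activators.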
Large screens that a line does not name were inactive.

Cc1ccc(/C=N/NC(=O)CC(=O)NCc2cccnc2)cc1	none
COC(=O)c1ccc(CNC(=O)CSC2=NCCS2)cc1	none
COc1ccc(C)c2sc(=NC(=O)c3ccccc3)n(C)c12	NF-kB neuron act 3.59
COc1ccc(C2SCC(=O)N2c2c(C)n(C)n(-c3ccccc3)c2=O)cc1OC (stereo unspecified)	none
COc1ccc(C(=O)O/N=C(\C)c2nccs2)cc1	FLuc inh counter 91.7
C/C(=N\NC(=O)c1c(Br)c(C)nn1C)c1cccc(NC(=O)c2ccccc2F)c1	none
Cc1csc(NC(=O)c2ccc(C)o2)n1	none
O=c1c2ccccc2nc(N/N=C/c2ccc(O)cc2)n1O	FLuc inh counter 94
Clc1ccccc1N=C1NN=C(c2cccs2)CS1	NF-kB neuron act 4.3, APP 5'UTR act 183, STAT1 act 143
O=C(Nc1ccc(Cl)cc1)OCc1ccccn1	STAT1 act 144
COc1ccc(C(C(=O)NCC2CCCO2)N(C(=O)CNC(=O)c2cccs2)c2ccccc2C)cc1OC (stereo unspecified)	none
CCCN(CCC)S(=O)(=O)c1ccc(C(=O)Nc2cc3oc4ccccc4c3cc2OC)cc1	none
O=C(Nc1nc2c(s1)CCCC2)c1cccs1	FLuc inh counter 79.9, NF-kB neuron act 5.68, APP 5'UTR act 198.5, STAT1 act 146.1
Brc1ccc(-c2nc(-c3cccnc3)no2)o1	STAT1 act 132
COc1cc(/C=N/NC(=O)c2ccc(F)cc2)ccc1OC(=O)c1ccco1	none
O=C(O)c1cc([N+](=O)[O-])cc2c1nnn2O	none
CS(=O)(=O)Nc1ccccc1C(=O)Nc1ccc2c(c1)OCCO2	none
CC(=O)Nc1cccc(NC(=O)c2oc3ccccc3c2C)c1	STAT1 act 142
CCOc1cc(S(=O)(=O)n2ccnc2)ccc1Cl	NF-kB neuron act 3.6
CCOC(=O)c1noc(C)c1C(=O)Nc1nccs1	NF-kB neuron act 6
Cc1ccc(C)c(NC(=O)C2CCCN2C(=O)NC2CCCCC2)c1 (stereo unspecified)	none
Cc1nc(Nc2nc3ccccc3o2)nc(C)c1C	FLuc inh counter 51.3, APP 5'UTR act 143.0
CCN(CCn1cccn1)C(=O)CCc1nnc(CCCc2ccccc2)o1	NF-kB neuron act 4.14, STAT1 act 146.6
O=C(O)c1cc(-c2ccc3c(c2)OCO3)nc2ccc(Br)cc12	FLuc inh counter 71.9
N/C(=N\OC(=O)c1cc(Br)ccc1Cl)c1ccccn1	FLuc inh counter 52.1, NF-kB neuron act 5.99, APP 5'UTR act 180.4
CC(C)n1c(O)c(N=NC(=O)Cn2ccc(C(F)(F)F)n2)c2ccccc21	none
O=C(Nc1cccc(NC(=O)c2ccc3c(c2)OCO3)c1)c1ccccc1	none
COC(=O)c1ccccc1NC(=O)c1c(O)c2c([nH]c1=O)CCCC2	none
O=C(OCc1nnc(-c2ccc(Cl)cc2)o1)C12CC3CC(CC(O)(C3)C1)C2	STAT1 act 137.6
COc1ccc(-n2ncc3c(N4CCC(C(N)=O)CC4)ncnc32)cc1	NF-kB neuron act 3.8, STAT1 act 132
O=C(Nc1ccccc1)c1sc(Cl)nc1-c1ccccc1	none
CCOC(=O)Nc1nc(-c2ccc(Cl)cc2Cl)cs1	none
CCc1ccc(C(=O)CSc2nc3cc(S(=O)(=O)N4CCOCC4)ccc3n2CC)cc1	none
N/C(=N\OC(=O)c1ccc2c(c1)OCO2)c1cccnc1	FLuc inh counter 96.6, NF-kB neuron act 3.55
COc1cc(/C=C2\SC(=O)N(CCNC(=O)c3sc4cc(F)ccc4c3Cl)C2=O)cc(OC)c1OC	none
COc1ccc(OC(=O)c2cccc([N+](=O)[O-])c2)c(C(=O)/C=C/c2cccs2)c1	NF-kB neuron act 3.44
COc1ccc(Nc2cccc(Cl)c2)c(C(=O)O)c1	NF-kB neuron act 3.6
CCOc1ccc(C(=O)NC(Cc2ccccc2)C(=O)OC)cc1 (stereo unspecified)	FLuc inh counter 53.3
CNc1nc(-c2ccc([N+](=O)[O-])cc2)cs1	STAT1 act 137
Clc1ccc(C2=NNC(=NCc3ccccc3)SC2)cc1	none
CCOC(=O)c1ccc(N/C=C/C(=O)c2ccc(OC)c(OC)c2)cc1	none

Screening results (PubChem)
